Experimental data taken from ChEMBL document CHEMBL4118206, “Synthesis, characterization and cytotoxicity studies of 1,2,3-triazoles and 1,2,4-triazolo [1,5-a] pyrimidines in human breast cancer cells” (Bioorg Med Chem Lett, 2018).
The source made the active and inactive calls. The calls are words filed in the database; no cut-off is given here.

Key:
[1] = test system: MCF7; test: Cytotoxicity against human MCF7 cells assessed as cell growth inhibition after 72 hrs by alamar blue assay; format: functional, cell-based; details: MCF7, 72 h
[2] = test system: BT-474; test: Cytotoxicity against human BT474 cells assessed as cell growth inhibition after 72 hrs by alamar blue assay; format: functional, cell-based; details: BT-474, 72 h
[3] = biological target: Vascular endothelial growth factor receptor 1 (Homo sapiens) (UniProt P17948); test: Inhibition of VEGFR1 in human MCF7 cells assessed as downregulation of protein expression after 48 hrs by Western blot method; format: cell-based
How it was run: (§1)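 MCF7 cells were seeded at 300,000 per 6 cm dish in RPMI + 10% FBS and grown 24 h. They were then treated in RPMI + 2% FBS for 48 h, harvested and immunoblotted at 40 µg protein per lane. Blots were probed with primary antibodies against VEGFR1 and β-actin.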

[4] = biological target: Vascular endothelial growth factor receptor 1 (Homo sapiens) (UniProt P17948); test: Inhibition of VEGFR1 in human MCF7 cells assessed as downregulation of protein expression at 10 uM after 48 hrs by Western blot method relative to beta-actin; format: cell-based; how it was run: as §1
[5] = biological target: Vascular endothelial growth factor receptor 1 (Homo sapiens) (UniProt P17948); test: Inhibition of VEGFR1 in human MCF7 cells assessed as downregulation of protein expression at 5 uM after 48 hrs by Western blot method relative to beta-actin; format: cell-based; how it was run: as §1
[6] = biological target: Vascular endothelial growth factor receptor 1 (Homo sapiens) (UniProt P17948); test: Inhibition of VEGFR1 in human MCF7 cells assessed as downregulation of protein expression at 15 uM after 48 hrs by Western blot method relative to beta-actin; format: cell-based; how it was run: as §1
[7] = test system: MCF7; test: Effect on beta-actin protein expression in human MCF7 cells at 5 to 15 uM after 48 hrs by Western blot method; format: ADME, cell-based; details: mcf7, 48 h; how it was run: as §1
[8] = test system: MCF7; test: Cytotoxicity against human MCF7 cells assessed as cell growth inhibition at 25 uM after 72 hrs by alamar blue assay; format: functional, cell-based
How it was run: (§2)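 MCF7 cells were seeded at 5000 per well. After 24 h they were exposed to 25 µM compound. Viability was read with AlamarBlue after a 4 h reagent incubation at 24, 48 and 72 h of treatment.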

[9] = test system: MDA-MB-231; test: Cytotoxicity against human MDA-MB-231 cells assessed as cell growth inhibition after 72 hrs by alamar blue assay; format: functional, cell-based; details: MDA-MB-231, 72 h
[10] = test system: MDA-MB-231; test: Cytotoxicity against human MDA-MB-231 cells assessed as cell growth inhibition at 25 uM after 72 hrs by alamar blue assay; format: functional, cell-based
[11] = biological target: Vascular endothelial growth factor receptor 1 (Homo sapiens) (UniProt P17948); test: Inhibition of VEGFR1 in human MCF7 cells assessed as downregulation of protein expression at 2 uM after 48 hrs by Western blot method relative to beta-actin; format: cell-based; how it was run: as §1
[12] = test system: MCF7; test: Cytotoxicity against human MCF7 cells assessed as cell growth inhibition at 25 uM by alamar blue assay; format: functional, cell-based; details: TDE = time-dependent effect; how it was run: as §2
[13] = biological target: Vascular endothelial growth factor receptor 1 (Homo sapiens) (UniProt P17948); test: Inhibition of VEGFR1 in human MCF7 cells assessed as downregulation of protein expression at 1 uM after 48 hrs by Western blot method relative to beta-actin; format: cell-based; how it was run: as §1
[14] = test system: MCF7; test: Effect on beta-actin protein expression in human MCF7 cells at 0.5 to 2 uM after 48 hrs by Western blot method; format: ADME, cell-based; details: mcf7, 48 h; how it was run: as §1
[15] = test system: Ishikawa; test: Cytotoxicity against human Ishikawa cells assessed as cell growth inhibition after 72 hrs by alamar blue assay; format: functional, cell-based
[16] = biological target: Vascular endothelial growth factor receptor 1 (Homo sapiens) (UniProt P17948); test: Inhibition of VEGFR1 in human MCF7 cells assessed as downregulation of protein expression at 0.5 uM after 48 hrs by Western blot method relative to beta-actin; format: cell-based; how it was run: as §1

Chain of Vascular endothelial growth factor receptor 1 (Homo sapiens) (P17948 whole entry): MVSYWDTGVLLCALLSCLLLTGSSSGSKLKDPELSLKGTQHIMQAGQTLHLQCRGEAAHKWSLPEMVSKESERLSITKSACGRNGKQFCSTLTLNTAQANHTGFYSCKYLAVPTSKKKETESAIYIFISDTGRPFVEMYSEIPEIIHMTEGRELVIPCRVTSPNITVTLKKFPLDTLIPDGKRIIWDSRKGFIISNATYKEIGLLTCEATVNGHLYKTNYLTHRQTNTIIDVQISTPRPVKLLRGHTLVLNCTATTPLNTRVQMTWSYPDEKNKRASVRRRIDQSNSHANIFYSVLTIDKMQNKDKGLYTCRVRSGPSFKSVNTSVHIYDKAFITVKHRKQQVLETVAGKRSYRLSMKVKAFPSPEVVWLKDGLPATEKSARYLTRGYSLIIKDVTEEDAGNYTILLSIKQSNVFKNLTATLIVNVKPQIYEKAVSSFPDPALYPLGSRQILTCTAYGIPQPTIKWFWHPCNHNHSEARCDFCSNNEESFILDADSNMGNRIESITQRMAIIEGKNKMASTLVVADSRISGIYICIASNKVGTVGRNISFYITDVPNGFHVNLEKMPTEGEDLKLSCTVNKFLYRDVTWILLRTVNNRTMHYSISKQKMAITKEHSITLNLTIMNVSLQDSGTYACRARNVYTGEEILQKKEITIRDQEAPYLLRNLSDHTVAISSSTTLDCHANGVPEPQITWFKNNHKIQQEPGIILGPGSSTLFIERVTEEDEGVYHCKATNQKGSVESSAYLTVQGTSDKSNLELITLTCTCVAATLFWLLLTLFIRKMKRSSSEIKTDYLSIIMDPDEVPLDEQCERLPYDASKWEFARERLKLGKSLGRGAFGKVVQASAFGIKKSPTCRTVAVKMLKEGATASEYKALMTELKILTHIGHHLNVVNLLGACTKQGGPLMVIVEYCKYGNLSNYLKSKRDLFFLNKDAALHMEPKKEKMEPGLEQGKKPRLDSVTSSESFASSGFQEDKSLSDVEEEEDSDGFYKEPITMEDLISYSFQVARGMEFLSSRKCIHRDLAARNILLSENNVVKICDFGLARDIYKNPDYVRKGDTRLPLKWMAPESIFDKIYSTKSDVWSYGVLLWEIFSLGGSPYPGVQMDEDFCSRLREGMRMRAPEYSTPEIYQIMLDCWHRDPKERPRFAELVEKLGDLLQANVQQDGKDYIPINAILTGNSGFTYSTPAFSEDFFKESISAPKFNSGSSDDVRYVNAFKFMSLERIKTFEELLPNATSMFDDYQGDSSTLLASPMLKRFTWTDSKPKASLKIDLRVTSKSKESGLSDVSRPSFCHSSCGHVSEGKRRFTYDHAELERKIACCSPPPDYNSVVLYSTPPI

Structure (SMILES)	IC50 [1]	growth inhibition (GI) [8]	IC50 [9]	growth inhibition (GI) [10]	other results
N#Cc1cncc(-c2ccc(-n3cc(-c4ccccc4)nn3)cc2)c1	< 50 µM	–	–	–	–
c1ccc(-c2cn(-c3ccc(-c4cc5ccccc5s4)cc3)nn2)cc1	14.4 µM	–	–	–	IC50 [2]: < 50 µM; inhibition [3]: Dose-dependent effect; fold change (FC) [4]: 0.7; fold change (FC) [5]: 0.8; fold change (FC) [6]: 0.63; Activity [7]: Non-Toxic
N#Cc1cncc(-c2ccn3ncnc3n2)c1	–	inactive	> 100 µM	inactive	–
Fc1ccc(Cl)cc1-c1ccc(-n2cc(-c3ccccc3)nn2)cc1	< 50 µM	–	–	–	–
Clc1ccccc1-c1ccc(-n2cc(-c3ccccc3)nn2)cc1	< 50 µM	–	–	–	–
Fc1ccc(Cl)cc1-c1ccn2ncnc2n1	–	inactive	> 100 µM	inactive	–
CCOc1cc(F)ccc1-c1ccn2ncnc2n1	93.8 µM	inactive	50.3 µM	inactive	–
c1ccc(-c2ccc(-n3cc(-c4ccccc4)nn3)cc2)cc1	< 50 µM	–	–	–	–
Cc1ccccc1-c1ccc(-n2cc(-c3ccccc3)nn2)cc1	< 50 µM	–	–	–	–
CCOc1cc(F)ccc1-c1ccc(-n2cc(-c3ccccc3)nn2)cc1	1.69 µM	–	4.81 µM	–	IC50 [2]: 4.08 µM; fold change (FC) [11]: 0.54; inhibition [3]: Dose-dependent effect; growth inhibition (GI) [12]: Tde; fold change (FC) [13]: 0.29; Activity [14]: Non-Toxic; IC50 [15]: 1.97 µM; fold change (FC) [16]: 0.8
Fc1ccc(-c2ccn3ncnc3n2)cn1	> 100 µM	inactive	> 100 µM	inactive	–
Clc1ccccc1-c1ccn2ncnc2n1	> 100 µM	inactive	> 100 µM	inactive	–
COc1ccc(F)cc1-c1ccc(-n2cc(-c3ccccc3)nn2)cc1	< 50 µM	–	–	–	–
c1ccc(-c2ccn3ncnc3n2)cc1	3.91 µM	–	> 100 µM	inactive	–
CS(=O)(=O)c1cccc(-c2ccc(-n3cc(-c4ccccc4)nn3)cc2)c1	< 50 µM	–	–	–	–
COc1ccc(F)cc1-c1ccn2ncnc2n1	> 100 µM	inactive	> 100 µM	inactive	–
Clc1ccccc1-c1ccccc1-c1ccn2ncnc2n1	> 100 µM	inactive	> 100 µM	inactive	–
